The values below come from ChEMBL document CHEMBL1667769, “Sodium [2'-[(cyclopropanecarbonyl-ethyl-amino)-methyl]-4'-(6-ethoxy-pyridin-3-yl)-6-methoxy-biphenyl-3-yl]-acetate (AM432): a potent, selective prostaglandin D2 receptor antagonist” (Bioorg Med Chem Lett, 2011).

The target of assay [1] is T1, Prostaglandin D2 receptor 2 (Homo sapiens, UniProt Q9Y5Y4).
T1 sequence (Q9Y5Y4 whole entry): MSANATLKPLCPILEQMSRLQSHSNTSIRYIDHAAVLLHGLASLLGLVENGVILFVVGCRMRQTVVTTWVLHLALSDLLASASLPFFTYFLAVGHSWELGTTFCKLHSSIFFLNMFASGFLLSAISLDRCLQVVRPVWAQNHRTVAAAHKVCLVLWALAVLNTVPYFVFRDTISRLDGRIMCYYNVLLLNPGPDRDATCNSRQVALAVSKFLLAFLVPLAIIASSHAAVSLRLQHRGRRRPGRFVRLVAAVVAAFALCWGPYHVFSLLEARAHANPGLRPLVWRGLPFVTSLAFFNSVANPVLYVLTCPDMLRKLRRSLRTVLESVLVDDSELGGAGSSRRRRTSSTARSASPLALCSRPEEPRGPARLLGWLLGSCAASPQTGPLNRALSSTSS
The assay is described as follows: Displacement of [3H]PGD2 from human CRTh2 receptor expressed in 293 cells by liquid scintillation counting in presence of 0.2 % HSA. The format is cell-based, HEK293. Put shortly: (§1)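 Membranes from 293 cells stably expressing human DP₂ incubated with [³H]-PGD₂ and increasing compound concentrations. Membranes harvested and washed; bound [³H]-PGD₂ counted. IC₅₀ taken as concentration giving 50% inhibition of binding. Run without and with 0.2% human serum albumin. Values averaged from three experiments (five for the lead).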

Assay [2] addresses T1, Prostaglandin D2 receptor 2. In words: Displacement of [3H]PGD2 from human CRTh2 receptor expressed in 293 cells by liquid scintillation counting. The format is cell-based, HEK293. Put shortly:
as §1
(In general: Loss of bound radioactivity is the signal in a displacement assay; it reports binding, not function.)

pIC50: −log10 of the molar value.

As a reminder, the pIC50 is −log10 of the IC50, conventionally taken in molar units. Regarding `CCN(Cc1cc(NC(C)=O)ccc1-c1cc(CC(=O)O)ccc1OC)C(=O)OCc1ccccc1`, the pIC50 in assay [1] was 7.22; in assay [2] it was 8.15.
Take `CCN(Cc1cc(-c2cnc3ccccc3c2)ccc1-c1cc(CC(=O)O)ccc1OC)C(=O)C1CC1`: the negative logarithm of the IC50 (pIC50) in assay [1] is 7.28; in assay [2] it was 8.15.
The corresponding values for `CCN(Cc1cc(NS(=O)(=O)c2ccc(Cl)cc2)ccc1-c1cc(CC(=O)O)ccc1OC)C(=O)OCc1ccccc1` are 7.05 and 8.52.
The corresponding values for `CCN(Cc1cc(-c2ccc(F)cn2)ccc1-c1cc(CC(=O)O)ccc1OC)C(=O)C1CC1` are 7.22 and 8.05.
The corresponding values for `CCN(Cc1cc(F)ccc1-c1cc(CC(=O)O)ccc1OC)C(=O)OCc1ccccc1` are 8.05 and 9.00.
